Test [1] deals with T1, Glucagon receptor (Homo sapiens, UniProt P47871). The test can be described thus: Agonist activity at GCGR expressed in HEK293 cells assessed as calcium influx at 1 uM by Fluor-4-AM based fluorimetry in presence of GF109203X. The class given is functional, cell-based. A digest of the protocol: (§1)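 Setup as for the GCGR calcium assay (stable GCGR/Gα16 HEK293, 2 μM Fluo-4 AM, HBSS pH 7.4). Cells preincubated 15 min with 10 μM GF109203X. Then first stimulation with compound, 100 nM glucagon or 1% DMSO. After 30 min cells washed, restimulated with 100 nM glucagon, calcium read at ex 485/em 525 nm. Three independent experiments in triplicate.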

Test [2] deals with T2, C-C chemokine receptor type 6 (Homo sapiens, UniProt P51684).
T2 sequence (P51684 whole entry): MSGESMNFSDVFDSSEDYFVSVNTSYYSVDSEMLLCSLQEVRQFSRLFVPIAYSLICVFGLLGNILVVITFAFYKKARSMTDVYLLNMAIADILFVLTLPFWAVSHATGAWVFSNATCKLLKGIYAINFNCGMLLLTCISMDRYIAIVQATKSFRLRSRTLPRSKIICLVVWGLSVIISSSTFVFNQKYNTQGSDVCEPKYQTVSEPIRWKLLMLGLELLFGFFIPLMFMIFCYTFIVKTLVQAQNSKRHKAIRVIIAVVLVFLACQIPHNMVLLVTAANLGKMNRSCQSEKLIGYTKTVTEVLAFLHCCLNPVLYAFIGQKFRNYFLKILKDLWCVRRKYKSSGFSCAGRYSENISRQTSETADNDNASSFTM
In words: Inhibition of CCR6 expressed in HEK293 cells assessed as inhibition of calcium influx after 10 mins by Fluo-4-AM based fluorimetry. Format: functional, cell-based. A digest of the protocol: (§2)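 HEK293 cells stably co-expressing the receptor and Gα16, seeded 3 × 10^4/well overnight. Loaded with 2 μM Fluo-4 AM in HBSS (pH 7.4, 250 μM sulfinpyrazone) 45 min at 37 °C, then pretreated with compound. Receptor-specific agonist added (SunA1-30 for Mth-B). Calcium recorded at ex 485/em 525 nm. IC50 from nonlinear regression; mean ± SEM, n = 3.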

The target in test [3] is T1, Glucagon receptor. In words: Inhibition of GCGR expressed in HEK293 cells assessed as inhibition of calcium influx after 10 mins by Fluo-4-AM based fluorimetry. The class given is functional, cell-based. A digest of the protocol:
(§3)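 HEK293 cells stably co-expressing GCGR and Gα16 (G418/blasticidin selected) were seeded at 3 × 10^4 cells/well and cultured overnight. They were loaded with 2 μM Fluo-4 AM in HBSS (pH 7.4, 250 μM sulfinpyrazone) at 37 °C for 45 min, held 10 min at room temperature, then given agonist. Calcium was read at ex 485/em 525 nm. IC50 came from nonlinear regression, means ± SEM, n = 3.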

Test [4] has as its target Protein kinase C alpha type (Homo sapiens) (UniProt P17252). The test can be described thus: Activation of human GFP-tagged PKCalpha expressed in HEK293 cells assessed as translocation from cytoplasm to membrane at 1 uM after 30 mins by Hoechst staining-based fluorescence microscopy in presence of GF109203X. The class given is cell-based. A digest of the protocol:
(§4)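 HEK293 cells transfected with pCR259hPKCα-GFP, grown overnight on coverslips. Pretreated 15 min at 37 °C with GF109203 X or vehicle, then stimulated 30 min. Fixed in 4% formaldehyde/PBS, nuclei stained with Hoechst 33342 10 min at room temperature. GFP-PKCα membrane translocation imaged by inverted fluorescence microscopy.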

Test [5] concerns the target T1, Glucagon receptor. The test can be described thus: Agonist activity at GCGR expressed in HEK293 cells assessed as calcium influx at 1 uM by Fluor-4-AM based fluorimetry. The class given is functional, cell-based. A digest of the protocol: (§5)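 HEK293 cells stably co-expressing GCGR and Gα16, selected with G418/blasticidin, seeded 3 × 10^4/well overnight. Loaded with 2 μM Fluo-4 AM in HBSS with sulfinpyrazone, pH 7.4, 45 min at 37 °C. First stimulation with compound, 100 nM glucagon or 1% DMSO. After 30 min cells washed and restimulated with 100 nM glucagon. Calcium read at ex 485/em 525 nm. Three independent experiments, each in triplicate.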

For test [6], the target named is Protein kinase C alpha type (Homo sapiens) (UniProt P17252). In words: Activation of human GFP-tagged PKCalpha expressed in HEK293 cells assessed as translocation from cytoplasm to membrane at 1 uM after 30 mins by Hoechst staining-based fluorescence microscopy. The class given is cell-based. A digest of the protocol:
as §4

Test [7] has as its target T3, Alpha-1A adrenergic receptor (Homo sapiens, UniProt P35348).
T3 sequence (P35348 whole entry): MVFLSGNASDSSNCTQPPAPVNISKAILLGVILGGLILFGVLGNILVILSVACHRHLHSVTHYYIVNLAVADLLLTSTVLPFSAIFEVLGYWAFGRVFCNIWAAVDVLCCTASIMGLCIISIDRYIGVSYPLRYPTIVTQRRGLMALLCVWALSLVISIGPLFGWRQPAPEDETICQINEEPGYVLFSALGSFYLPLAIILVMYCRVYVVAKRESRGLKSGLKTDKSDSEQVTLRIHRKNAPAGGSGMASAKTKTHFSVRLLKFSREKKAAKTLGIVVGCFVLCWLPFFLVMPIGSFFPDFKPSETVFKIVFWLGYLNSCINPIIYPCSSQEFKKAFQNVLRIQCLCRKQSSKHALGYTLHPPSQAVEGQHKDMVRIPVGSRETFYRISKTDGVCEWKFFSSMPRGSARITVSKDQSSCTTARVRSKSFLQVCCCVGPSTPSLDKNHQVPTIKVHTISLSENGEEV
The test can be described thus: Inhibition of adrenergic receptor 1a expressed in HEK293 cells assessed as inhibition of calcium influx after 10 mins by Fluo-4-AM based fluorimetry. Format: functional, cell-based. A digest of the protocol: as §2

Test [8] concerns the target T1, Glucagon receptor. In words: Induction of GCGR desensitization expressed in HEK293 cells assessed as reduction in glucagon-induced calcium influx at 1 uM incubated for 30 mins prior to glucagon-induction by Fluo-4-AM based fluorimetry in presence of rottlerin. The class given is functional, cell-based. A digest of the protocol: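 Stable GCGR/Gα16 HEK293 cells loaded with 2 μM Fluo-4 AM, then preincubated 15 min with 10 μM rottlerin. First stimulation with compound, 100 nM glucagon or DMSO. After 30 min cells washed and restimulated with 100 nM glucagon. Intracellular calcium recorded at ex 485/em 525 nm. Three independent experiments in triplicate.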

Test [9] concerns the target T4, Protein kinase C (PKC) (Homo sapiens) (UniProt O94806+P41743+P17252+P05129+Q05655+P05771+Q05513+Q02156+P24723+Q15139+Q04759). In words: Induction of PKC phosphorylation in HEK293 cells at 1 uM by Western blot analysis in presence of rotterin. Format: cell-based. A digest of the protocol:
(§6)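 Serum-starved (4 h) HEK293 cells. Phospho-PKC induced by compound (1 μM) or TPA (100 nM), each in the presence of GF109203 X (1 μM) or rottlerin (10 μM). Read by Western blot with phospho-PKC antibody, normalized to GAPDH. Mean ± SEM, n = 3; two-tailed t test.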
On the technique in general: In western blotting, separated proteins are transferred to a membrane and probed.

Test [10] is described as follows: (§7) Inhibition of Drosophila MthB expressed in HEK293 cells assessed as inhibition of SunA1-30-induced calcium influx incubated for 10 mins prior to SunA1-30 addition by Fluo-4-AM based fluorimetry. The class given is cell-based. A digest of the protocol:
as §2

The subject of the next test is HEK293. The test is described as §7. Format: cell-based. A digest of the protocol:
as §2

Test [11] deals with T4, Protein kinase C (PKC) (Homo sapiens). The test can be described thus: Induction of PKC phosphorylation in HEK293 cells at 1 uM by Western blot analysis. The class given is cell-based. The conditions noted are these: TDE = time-dependent effect. A digest of the protocol:
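HEK293 cells serum-starved 4 h, then treated for various durations at 37 °C, with 100 nM TPA as reference. Lysates run on 10% SDS-PAGE and immunoblotted with an antibody detecting phosphorylated conventional and novel PKC isoforms (1:1000). Signal normalized to GAPDH, detected by ECL. Mean ± SEM, n = 3; two-tailed t test.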

In test [12] the target is T1, Glucagon receptor. In words: Activation of pDsRed-tagged GCGR expressed in HEK293 cells assessed as receptor internalization at 1 uM incubated after 30 mins by Hoechst staining-based fluorescence microscopy. Format: cell-based. A digest of the protocol: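 HEK293 cells transfected with pDsRed-GCGR, grown overnight on coverslips. Stimulated 30 min at 37 °C, with 1% DMSO as negative control. Fixed in 4% formaldehyde/PBS, nuclei stained with Hoechst 33342. Surface versus internalized receptor scored by fluorescence microscopy.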

Test [13] has as its target T4, Protein kinase C (PKC) (Homo sapiens). In words: Induction of PKC phosphorylation in HEK293 cells at 1 uM by Western blot analysis in presence of GF109203 X. Format: cell-based. A digest of the protocol: as §6
The target in test [14] is T1, Glucagon receptor. The test can be described thus: Induction of GCGR desensitization expressed in HEK293 cells assessed as reduction in glucagon-induced calcium influx at 1 uM incubated for 30 mins prior to glucagon-induction by Fluo-4-AM based fluorimetry in presence of GF109203X. The class given is functional, cell-based. A digest of the protocol:
as §1

In test [15] the target is T1, Glucagon receptor. In words: Induction of GCGR desensitization expressed in HEK293 cells assessed as reduction in glucagon-induced calcium influx at 1 uM incubated for 30 mins prior to glucagon-induction by Fluo-4-AM based fluorimetry. The class given is functional, cell-based. A digest of the protocol:
as §5

In test [16] the target is T5, Alpha-1B adrenergic receptor (Homo sapiens, UniProt P35368).
T5 sequence (P35368 whole entry): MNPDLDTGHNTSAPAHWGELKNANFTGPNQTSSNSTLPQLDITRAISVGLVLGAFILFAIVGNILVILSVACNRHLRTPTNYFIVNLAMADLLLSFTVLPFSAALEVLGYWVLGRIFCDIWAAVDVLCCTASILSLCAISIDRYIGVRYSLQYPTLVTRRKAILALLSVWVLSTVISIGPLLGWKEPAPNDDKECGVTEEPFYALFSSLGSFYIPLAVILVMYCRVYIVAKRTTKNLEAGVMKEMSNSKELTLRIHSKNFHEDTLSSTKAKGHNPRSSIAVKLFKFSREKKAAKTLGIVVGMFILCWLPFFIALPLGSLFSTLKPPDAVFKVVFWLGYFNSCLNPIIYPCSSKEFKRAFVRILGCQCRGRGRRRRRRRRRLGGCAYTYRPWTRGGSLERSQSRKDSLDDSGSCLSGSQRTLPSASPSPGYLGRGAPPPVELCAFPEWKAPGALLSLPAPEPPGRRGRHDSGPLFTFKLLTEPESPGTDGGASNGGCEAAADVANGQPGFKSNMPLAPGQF
In words: Inhibition of adrenergic receptor 1b receptor expressed in HEK293 cells assessed as inhibition of calcium influx after 10 mins by Fluo-4-AM based fluorimetry. The class given is functional, cell-based. A digest of the protocol: as §2

For test [17], the target named is T1, Glucagon receptor. In words: Agonist activity at GCGR expressed in HEK293 cells assessed as calcium influx at 100 nM by Fluor-4-AM based fluorimetry. Format: functional, cell-based. A digest of the protocol:
as §3

In test [18] the target is T1, Glucagon receptor. The test can be described thus: Agonist activity at GCGR expressed in HEK293 cells assessed as calcium influx at 100 nM by Fluor-4-AM based fluorimetry in presence of GF109203X. Format: functional, cell-based. A digest of the protocol:
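Fluo-4 AM-loaded GCGR stable HEK293 cells were preincubated with 10 μM GF109203X for 15 min, then stimulated with 100 nM glucagon, test agent or 1% DMSO. After 30 min they were washed and restimulated with 100 nM glucagon, with calcium read fluorimetrically. There were three independent experiments, each in triplicate.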

Test [19] deals with T1, Glucagon receptor. The test can be described thus: Activation of pDsRed-tagged GCGR expressed in HEK293 cells assessed as receptor internalization at 100 nM incubated after 30 mins by Hoechst staining-based fluorescence microscopy. Format: cell-based. A digest of the protocol:
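HEK293 cells transfected with pDsRed-GCGR were seeded on coverslips, cultured overnight, then stimulated at 37 °C for 30 min, with 1% DMSO as the negative control. Cells were fixed in 4% formaldehyde in PBS and nuclei were stained with Hoechst 33342 for 10 min at room temperature. Receptor surface versus internalized location was judged by fluorescence microscopy.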

Test [20] deals with T1, Glucagon receptor. The test can be described thus: Induction of GCGR desensitization expressed in HEK293 cells assessed as reduction in calcium influx at 100 nM incubated for 30 mins prior to second-induction by Fluo-4-AM based fluorimetry. The class given is functional, cell-based. A digest of the protocol: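 GCGR/Gα16 stable HEK293 cells were loaded with Fluo-4 AM and given a first stimulation (100 nM glucagon or test agent; 1% DMSO as the negative control). After a 30 min incubation, cells were washed and restimulated with 100 nM glucagon, and intracellular calcium was recorded at ex 485/em 525 nm. There were three independent experiments, each in triplicate.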

The source made the active and inactive calls. No cut-off for these calls is given here.

T1 sequence (P47871 whole entry): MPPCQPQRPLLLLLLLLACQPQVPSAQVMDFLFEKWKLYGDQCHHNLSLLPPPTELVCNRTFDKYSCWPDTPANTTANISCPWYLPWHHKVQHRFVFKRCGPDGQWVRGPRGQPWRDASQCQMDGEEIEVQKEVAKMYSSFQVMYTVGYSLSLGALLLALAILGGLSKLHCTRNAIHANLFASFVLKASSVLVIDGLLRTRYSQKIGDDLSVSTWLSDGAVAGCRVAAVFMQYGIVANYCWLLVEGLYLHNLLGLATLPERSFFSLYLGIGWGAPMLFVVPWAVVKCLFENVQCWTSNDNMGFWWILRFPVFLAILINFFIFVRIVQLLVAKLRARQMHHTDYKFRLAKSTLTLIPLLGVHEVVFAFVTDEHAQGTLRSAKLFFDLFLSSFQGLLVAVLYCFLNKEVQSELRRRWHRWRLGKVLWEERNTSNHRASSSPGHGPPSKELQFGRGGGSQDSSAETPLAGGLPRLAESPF

Consider `CC(C)CC(=O)O[C@H]1/C=C/C=C/C(=O)O[C@H]2[C@@H](C)C[C@@H]3[C@]2(O)[C@H](O)[C@@]2(CO)O[C@H]2[C@H]2[C@H]4OC5(c6ccccc6)O[C@@H]([C@@H](C)[C@@]23O5)[C@@]4(O)[C@](C)(O)C[C@H]2CC[C@H]1[C@H]2C` [REDIOCIDE A], for which the outcome (at Glucagon receptor [1]; in [4]; on Glucagon receptor [5]; in [13]; at Glucagon receptor [14]) was inactive. Besides, the IC50 (usually the point on the concentration scale where inhibition reaches its midpoint) in test [2] stood at 261 nM; at Glucagon receptor [3], 4 nM; in test [7] it was 13 nM; in [10], 88 nM; in test [16], 215 nM. Also, the outcome (in test [6]; at Glucagon receptor [8]; in [9]; at Glucagon receptor [12]; at Glucagon receptor [15]) was Active. For the same molecule, the inhibition result in the test on HEK293 was “Dose-dependent effect”. Also, in [11], the Activity entry is “tde”.
As to GLUCAGON, the result at Glucagon receptor [17], on Glucagon receptor [18], on Glucagon receptor [19] and at Glucagon receptor [20] was Active.

These data come from ChEMBL document CHEMBL2169797, “Rediocide A, an Insecticide, induces G-protein-coupled receptor desensitization via activation of conventional protein kinase C” (J Nat Prod, 2012).
